Measured values reported in ChEMBL document CHEMBL1145100, “Structure-activity relationship of imidazo[1,2-a]pyridines as ligands for detecting beta-amyloid plaques in the brain” (J Med Chem, 2003).

Target: Amyloid-beta precursor protein (Homo sapiens, UniProt P05067)
Test: Inhibition constant against [125I]-7 (TZDM) binding to Amyloid beta 1-40 aggregates
Method in brief: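 Abeta40 peptide aggregated at 0.5 mg/mL in pH 7.4 buffer (10 mM sodium phosphate, 1 mM EDTA), 37 °C for 36-42 h with shaking. Competition in 1 mL of 40% EtOH: fibrils 10-50 nM final, radiotracer 0.05 nM, inhibitors 10^-5 to 10^-10 M. Nonspecific binding with 2 µM thioflavin-T. Incubated 3 h at room temperature, then GF/B filtration with 10% ethanol washes and gamma counting. Ki from nonlinear regression.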

Chain of Amyloid-beta precursor protein (P05067 whole entry): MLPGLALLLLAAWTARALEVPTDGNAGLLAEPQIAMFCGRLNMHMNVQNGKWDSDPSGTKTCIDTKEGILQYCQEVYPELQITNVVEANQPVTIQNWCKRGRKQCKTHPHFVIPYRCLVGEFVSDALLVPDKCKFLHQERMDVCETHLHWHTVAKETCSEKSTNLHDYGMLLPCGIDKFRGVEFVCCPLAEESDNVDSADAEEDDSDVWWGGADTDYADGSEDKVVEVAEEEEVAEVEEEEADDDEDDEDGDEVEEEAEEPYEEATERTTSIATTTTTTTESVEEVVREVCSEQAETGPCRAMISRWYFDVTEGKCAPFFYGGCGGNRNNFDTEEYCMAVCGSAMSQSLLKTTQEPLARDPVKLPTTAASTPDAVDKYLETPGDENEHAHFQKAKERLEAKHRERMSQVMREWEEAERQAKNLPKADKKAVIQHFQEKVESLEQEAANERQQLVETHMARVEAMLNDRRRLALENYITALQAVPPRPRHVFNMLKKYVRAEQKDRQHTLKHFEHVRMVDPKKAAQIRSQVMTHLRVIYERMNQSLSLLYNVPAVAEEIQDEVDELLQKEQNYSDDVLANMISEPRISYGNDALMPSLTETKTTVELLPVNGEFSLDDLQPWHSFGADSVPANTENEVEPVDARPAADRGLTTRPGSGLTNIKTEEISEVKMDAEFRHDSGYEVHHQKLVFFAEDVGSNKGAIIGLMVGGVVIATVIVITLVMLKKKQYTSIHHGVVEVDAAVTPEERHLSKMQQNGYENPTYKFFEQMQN

Structure (SMILES) | Ki [nM]
CNc1ccc(-c2cn3cc(C)ccc3n2)cc1 | > 2000
Cc1ccc2nc(-c3ccc(Br)cc3)cn2c1 | 638
CNc1ccc(-c2cn3ccccc3n2)cc1 | > 1000

Now those with a lower Ki, led by results:

Ki [nM] | Structure (SMILES)
242 | Cc1ccc2nc(-c3ccc(N(C)C)cc3)cn2c1
10.3 | CN(C)c1ccc(-c2cn3cc(Br)ccc3n2)cc1
